Source: ChEMBL document CHEMBL1121916, “Structure-activity relationships in dihydropteroate synthase inhibition by sulfanilamides. Comparison with the antibacterial activity” (J Med Chem, 1981)

Assays:
[1] = Inhibition of Escherichia coli (K12J53) Dihydopteroate synthase.
Outline: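 Ammonium sulfate fraction (30–70%) from alumina-disrupted E. coli K12J53 grown on brain-heart infusion agar at 37 °C; it contains both pyrophosphokinase and synthase. Read-out was [14C]dihydropteroate. The 50% inhibitory concentration came from 1/dpm vs. concentration plots, divided by p-aminobenzoate concentration (EII50).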

Escherichia coli = experiment: In vitro inhibition of Escherichia coli (K12J53) growth.
[2] = PKa value was measured; assay type: physicochemical

Row | SMILES | EII50 [1] | GII50 (Escherichia coli) | pKa [2]
1 | N=C(N)NS(=O)(=O)c1ccc(N)cc1 | 10.2 |  | 
2 | Cc1cc(C)n(C)/c(=N/S(=O)(=O)c2ccc(N)cc2)n1 | 26 | 52000 | 
3 | Cc1nnc(NS(=O)(=O)c2ccc(N)cc2)s1 [SULFAMETHIZOLE] | 0.4 |  | 5.22
4 | N#CNS(=O)(=O)c1ccc(N)cc1 | 8 | > 50000 | 2.92
5 | CN(C)S(=O)(=O)c1ccc(N)cc1 | 82 | > 35000 | 
6 | COc1cc(NS(=O)(=O)c2ccc(N)cc2)nc(OC)n1 [SULFADIMETHOXINE] | 0.85 |  | 5.98
7 | CC(=O)NS(=O)(=O)c1ccc(N)cc1 [SULFACETAMIDE] | 4.44 |  | 5.38
8 | Cc1cc(C)nc(N(C)S(=O)(=O)c2ccc(N)cc2)n1 | 10.8 |  | 
9 | Cn1cccc/c1=N/S(=O)(=O)c1ccc(N)cc1 | 8 | 30000 | 
10 | Nc1ccc(S(=O)(=O)Nc2nccs2)cc1 [SULFATHIAZOLE] | 0.9 |  | 7.23
11 | CN(c1nccs1)S(=O)(=O)c1ccc(N)cc1 | 35.4 | > 10000 | 
12 | CNS(=O)(=O)c1ccc(N)cc1 | 32.4 | 60000 | 10.8
13 | NC(=O)NS(=O)(=O)c1ccc(N)cc1 [SULFACARBAMIDE] | 8.4 |  | 5.42
14 | Cn1ccs/c1=N\S(=O)(=O)c1ccc(N)cc1 | 13.4 | > 10000 | 
15 | Nc1ccc(S(=O)(=O)NC(=O)c2ccccc2)cc1 [SULFABENZAMIDE] | 5.2 |  | 4.57
16 | Nc1ccc(S(N)(=O)=O)cc1 | 25 |  | 
17 | Nc1ccc(S(=O)(=O)Nc2ccccn2)cc1 [SULFAPYRIDINE] | 4.2 |  | 8.56
18 | CN(c1ccccn1)S(=O)(=O)c1ccc(N)cc1 | 30 | 40000 | 
19 | CN(c1ncccn1)S(=O)(=O)c1ccc(N)cc1 | 9.2 | 10000 | 
20 | Cn1cccn/c1=N\S(=O)(=O)c1ccc(N)cc1 | 31.2 | > 100000 | 
21 | Cc1cc(C)nc(NS(=O)(=O)c2ccc(N)cc2)n1 [SULFAMETHAZINE] | 1.92 |  | 7.51
22 | Nc1ccc(S(=O)(=O)Nc2ncccn2)cc1 | 2.56 |  | 
